# Results taken from ChEMBL document CHEMBL1155528, “1,4-dihydropyrazolo[4,3-d]imidazole phenyl derivatives: a novel type II Raf kinase inhibitors” (Bioorg Med Chem Lett, 2010).
# pIC50: −log10 of the molar value. Active and inactive are the calls of the source. No cut-off for these calls is given here.
# What was measured:
# [1] = (§1) Antiproliferative activity against human A375P cells after 24 hrs by MTT assay; format: functional
# How it was run: (§2)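 A375P cells (ATCC) grown in DMEM with 10% FBS and 1% penicillin/streptomycin at 37 °C, 5% CO2. Detached with 0.05% trypsin–0.02% EDTA, seeded at 5 × 10³ cells/well, and left 24 h before 12-point threefold serial dilutions were added. Viability was read by MTT reduction (CellTiter 96) at 590 nm, and GI50 was derived.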
# [2] = (§3) Antiproliferative activity against human WM3629 cells after 24 hrs by MTT assay; format: functional; conditions: WM3629, 24 h
# How it was run: (§4)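 WM3629 cells (Wistar Institute) were kept in Tu2% medium. GI50 was determined by MTT as for A375P: 5 × 10³ cells/well, 24 h settling, 12-point threefold serial dilutions, and absorbance at 590 nm.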
# [3] = target: T1, RAF proto-oncogene serine/threonine-protein kinase (Homo sapiens, UniProt P04049); assay: Inhibition of human cRAF using [33P-ATP] as a substrate by scintillation counting; conditions: for pIC50: read-out: IC50
# T1 sequence (P04049 whole entry): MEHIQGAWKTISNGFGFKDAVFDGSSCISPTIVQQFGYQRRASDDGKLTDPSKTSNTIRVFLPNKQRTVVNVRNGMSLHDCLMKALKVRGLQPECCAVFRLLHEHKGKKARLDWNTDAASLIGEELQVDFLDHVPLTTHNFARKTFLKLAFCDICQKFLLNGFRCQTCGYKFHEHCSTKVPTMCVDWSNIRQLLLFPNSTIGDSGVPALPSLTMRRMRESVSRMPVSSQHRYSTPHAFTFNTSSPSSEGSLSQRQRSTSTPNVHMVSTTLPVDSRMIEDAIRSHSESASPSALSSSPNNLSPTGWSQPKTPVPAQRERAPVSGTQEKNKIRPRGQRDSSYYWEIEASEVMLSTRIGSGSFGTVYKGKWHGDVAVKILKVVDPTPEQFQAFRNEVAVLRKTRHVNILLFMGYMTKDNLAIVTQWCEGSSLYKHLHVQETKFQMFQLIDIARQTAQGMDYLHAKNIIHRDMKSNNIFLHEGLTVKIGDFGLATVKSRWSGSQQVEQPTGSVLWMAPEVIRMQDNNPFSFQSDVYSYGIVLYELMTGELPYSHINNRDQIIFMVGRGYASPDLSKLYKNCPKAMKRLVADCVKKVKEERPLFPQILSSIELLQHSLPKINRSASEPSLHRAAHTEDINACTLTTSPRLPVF
# How it was run: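 Run 40 min at room temperature, then stopped with 3% phosphoric acid. Spotted on P30 filter mat, washed in 75 mM phosphoric acid and methanol, dried, and scintillation-counted. IC50 came from a profiler service.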
# A375P = assay: as §1; format: functional; how it was run: as §2
# WM3629 = assay: as §3; format: functional; how it was run: as §4
# [4] = target: BDNF/NT-3 growth factors receptor (Homo sapiens) (UniProt Q16620); assay: Inhibition of human TrkB; conditions: concentration not given here
# How it was run: (§5)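 Tested in an outsourced 30-kinase profiling service panel at a single concentration of 10, with percent inhibition reported.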
# [5] = target: Receptor-type tyrosine-protein kinase FLT3 (Homo sapiens) (UniProt P36888); assay: Inhibition of human Flt3; conditions: concentration not given here; how it was run: as §5
# [6] = target: Ephrin type-A receptor 1 (Homo sapiens) (UniProt P21709); assay: Inhibition of human EphA1; conditions: concentration not given here; how it was run: as §5
# [7] = target: Vascular endothelial growth factor receptor 2 (Homo sapiens) (UniProt P35968); assay: Inhibition of human KDR; conditions: concentration not given here; how it was run: as §5
# [8] = target: T1, RAF proto-oncogene serine/threonine-protein kinase; assay: Inhibition of human RAF; conditions: concentration not given here
# How it was run: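 Human C-Raf (5–10 mU) incubated with 0.66 mg/mL myelin basic protein in 25 mM Tris pH 7.5, 0.02 mM EGTA, 10 mM Mg acetate. Spotted on P30 filter, washed in 75 mM phosphoric acid and methanol, then scintillation counted. Outsourced profiling service.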
# [9] = target: Angiopoietin-1 receptor (Homo sapiens) (UniProt Q02763); assay: Inhibition of human Tie2; conditions: concentration not given here; how it was run: as §5
# Chain of Angiopoietin-1 receptor (Homo sapiens) (Q02763 whole entry): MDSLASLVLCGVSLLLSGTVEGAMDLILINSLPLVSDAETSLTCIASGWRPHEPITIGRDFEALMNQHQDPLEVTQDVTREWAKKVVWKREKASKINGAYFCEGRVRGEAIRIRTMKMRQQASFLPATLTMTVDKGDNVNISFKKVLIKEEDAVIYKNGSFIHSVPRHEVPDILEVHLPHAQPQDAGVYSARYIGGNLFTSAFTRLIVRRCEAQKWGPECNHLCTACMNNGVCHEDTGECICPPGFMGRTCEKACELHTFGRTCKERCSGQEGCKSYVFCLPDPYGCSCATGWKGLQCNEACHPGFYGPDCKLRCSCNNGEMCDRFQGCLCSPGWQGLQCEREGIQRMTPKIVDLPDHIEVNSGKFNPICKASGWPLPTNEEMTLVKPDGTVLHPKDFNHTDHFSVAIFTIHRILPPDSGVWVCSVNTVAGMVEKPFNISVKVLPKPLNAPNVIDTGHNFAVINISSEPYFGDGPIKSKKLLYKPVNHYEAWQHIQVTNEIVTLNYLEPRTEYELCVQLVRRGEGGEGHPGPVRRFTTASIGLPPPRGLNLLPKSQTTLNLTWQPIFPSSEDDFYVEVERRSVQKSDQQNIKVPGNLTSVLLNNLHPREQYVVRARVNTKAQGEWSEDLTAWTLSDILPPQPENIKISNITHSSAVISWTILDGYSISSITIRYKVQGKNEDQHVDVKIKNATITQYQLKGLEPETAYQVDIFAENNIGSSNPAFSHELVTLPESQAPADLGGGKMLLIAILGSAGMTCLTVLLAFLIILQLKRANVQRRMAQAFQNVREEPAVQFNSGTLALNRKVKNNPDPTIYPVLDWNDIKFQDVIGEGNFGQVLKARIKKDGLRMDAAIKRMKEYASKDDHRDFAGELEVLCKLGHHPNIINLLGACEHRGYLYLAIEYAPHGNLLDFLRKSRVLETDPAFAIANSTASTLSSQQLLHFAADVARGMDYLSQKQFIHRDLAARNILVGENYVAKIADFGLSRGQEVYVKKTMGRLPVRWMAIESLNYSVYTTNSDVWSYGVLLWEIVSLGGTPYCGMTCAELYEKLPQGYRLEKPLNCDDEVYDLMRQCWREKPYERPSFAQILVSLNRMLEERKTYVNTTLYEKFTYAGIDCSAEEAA
# [10] = target: Tyrosine-protein kinase BTK (Homo sapiens) (UniProt Q06187); assay: Inhibition of human BTK; conditions: concentration not given here; how it was run: as §5
# [11] = target: Cytoplasmic tyrosine-protein kinase BMX (Homo sapiens) (UniProt P51813); assay: Inhibition of human BMX; conditions: concentration not given here; how it was run: as §5
# [12] = target: ALK tyrosine kinase receptor (Homo sapiens) (UniProt Q9UM73); assay: Inhibition of human ALK; conditions: concentration not given here; how it was run: as §5
# [13] = target: Aurora kinase A (Homo sapiens) (UniProt O14965); assay: Inhibition of human aurora A; conditions: concentration not given here; how it was run: as §5
# [14] = target: Cyclin-dependent kinase 5/CDK5 activator 1 (Homo sapiens) (UniProt Q00535+Q15078); assay: Inhibition of human CDK5/p35; format: protein-complex assay; conditions: concentration not given here; how it was run: as §5
# [15] = target: Macrophage colony-stimulating factor 1 receptor (Homo sapiens) (UniProt P07333); assay: Inhibition of human FMS; conditions: concentration not given here; how it was run: as §5
# [16] = target: Ribosomal protein S6 kinase beta-1 (Homo sapiens) (UniProt P23443); assay: Inhibition of human p701S6K; conditions: concentration not given here; how it was run: as §5
# [17] = target: Fibroblast growth factor receptor 1 (Homo sapiens) (UniProt P11362); assay: Inhibition of human FGFR1; conditions: concentration not given here; how it was run: as §5
# [18] = target: Serine/threonine-protein kinase PLK1 (Homo sapiens) (UniProt P53350); assay: Inhibition of human PLK1; conditions: concentration not given here; how it was run: as §5
# Chain of Serine/threonine-protein kinase PLK1 (Homo sapiens) (P53350 whole entry): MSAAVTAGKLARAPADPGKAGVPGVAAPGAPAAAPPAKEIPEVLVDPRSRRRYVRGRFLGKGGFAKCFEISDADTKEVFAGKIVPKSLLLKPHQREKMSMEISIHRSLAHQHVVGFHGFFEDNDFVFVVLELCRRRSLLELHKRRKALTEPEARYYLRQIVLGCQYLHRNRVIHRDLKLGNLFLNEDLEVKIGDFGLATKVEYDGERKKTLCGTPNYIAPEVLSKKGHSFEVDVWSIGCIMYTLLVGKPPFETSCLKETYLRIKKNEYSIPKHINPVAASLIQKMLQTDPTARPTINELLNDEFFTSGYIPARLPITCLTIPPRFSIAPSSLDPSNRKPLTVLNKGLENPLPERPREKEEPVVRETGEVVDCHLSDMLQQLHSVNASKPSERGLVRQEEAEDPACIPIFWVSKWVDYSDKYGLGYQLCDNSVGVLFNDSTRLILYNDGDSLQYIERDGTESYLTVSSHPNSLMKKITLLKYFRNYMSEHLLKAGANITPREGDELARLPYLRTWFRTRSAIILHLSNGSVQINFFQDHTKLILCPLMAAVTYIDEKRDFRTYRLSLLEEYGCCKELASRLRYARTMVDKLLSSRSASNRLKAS
# [19] = target: Hepatocyte growth factor receptor (Homo sapiens) (UniProt P08581); assay: Inhibition of human Met; conditions: concentration not given here; how it was run: as §5
# [20] = target: Insulin receptor (Homo sapiens) (UniProt P06213); assay: Inhibition of human IR; conditions: concentration not given here; how it was run: as §5
# Chain of Insulin receptor (Homo sapiens) (P06213 28-758 limits assumed): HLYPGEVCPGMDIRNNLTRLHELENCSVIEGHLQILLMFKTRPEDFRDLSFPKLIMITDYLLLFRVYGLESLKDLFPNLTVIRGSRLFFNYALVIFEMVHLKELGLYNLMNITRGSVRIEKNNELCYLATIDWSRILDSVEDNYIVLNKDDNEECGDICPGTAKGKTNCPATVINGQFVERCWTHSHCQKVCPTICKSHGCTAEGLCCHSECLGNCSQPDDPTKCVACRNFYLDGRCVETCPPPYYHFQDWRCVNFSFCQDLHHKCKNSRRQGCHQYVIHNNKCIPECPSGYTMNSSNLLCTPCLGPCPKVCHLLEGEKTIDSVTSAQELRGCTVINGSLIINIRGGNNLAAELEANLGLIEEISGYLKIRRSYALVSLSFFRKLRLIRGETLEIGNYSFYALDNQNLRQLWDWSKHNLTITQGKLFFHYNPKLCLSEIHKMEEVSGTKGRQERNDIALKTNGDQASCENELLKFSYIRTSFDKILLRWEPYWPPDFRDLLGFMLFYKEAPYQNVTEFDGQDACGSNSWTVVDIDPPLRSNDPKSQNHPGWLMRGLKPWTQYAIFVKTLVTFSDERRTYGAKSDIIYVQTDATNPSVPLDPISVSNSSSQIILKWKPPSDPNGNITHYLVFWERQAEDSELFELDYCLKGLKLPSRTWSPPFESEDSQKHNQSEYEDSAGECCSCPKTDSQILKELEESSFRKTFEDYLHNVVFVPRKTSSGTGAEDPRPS
# Chain of Insulin receptor (Homo sapiens) (P06213 763-1382 limits assumed): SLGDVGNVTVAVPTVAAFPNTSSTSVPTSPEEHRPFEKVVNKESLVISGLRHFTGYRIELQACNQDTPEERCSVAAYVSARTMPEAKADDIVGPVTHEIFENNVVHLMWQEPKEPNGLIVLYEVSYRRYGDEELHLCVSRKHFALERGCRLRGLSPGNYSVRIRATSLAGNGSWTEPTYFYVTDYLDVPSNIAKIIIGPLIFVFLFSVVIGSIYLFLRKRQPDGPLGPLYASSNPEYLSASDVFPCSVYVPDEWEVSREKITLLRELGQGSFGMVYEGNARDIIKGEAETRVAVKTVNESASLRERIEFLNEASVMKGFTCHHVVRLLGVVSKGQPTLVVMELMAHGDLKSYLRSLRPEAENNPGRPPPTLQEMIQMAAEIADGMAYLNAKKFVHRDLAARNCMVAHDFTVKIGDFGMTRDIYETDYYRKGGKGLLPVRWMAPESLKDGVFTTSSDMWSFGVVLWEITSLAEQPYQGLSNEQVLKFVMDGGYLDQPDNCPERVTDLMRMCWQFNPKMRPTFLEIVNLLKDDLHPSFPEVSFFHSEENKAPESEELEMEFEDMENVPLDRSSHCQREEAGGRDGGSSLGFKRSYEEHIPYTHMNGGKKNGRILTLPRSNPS
# [21] = target: Casein kinase II (Homo sapiens) (UniProt P67870+P68400+P19784); assay: Inhibition of human CK2; format: protein-complex assay; conditions: concentration not given here; how it was run: as §5
# [22] = target: Proto-oncogene tyrosine-protein kinase Src (Homo sapiens) (UniProt P12931); assay: Inhibition of human cSRC; conditions: concentration not given here; how it was run: as §5
# [23] = target: Insulin-like growth factor 1 receptor (Homo sapiens) (UniProt P08069); assay: Inhibition of human IGF1R; conditions: concentration not given here; how it was run: as §5
# [24] = target: Mast/stem cell growth factor receptor Kit (Homo sapiens) (UniProt P10721); assay: Inhibition of human cKIT; conditions: concentration not given here; how it was run: as §5
# Chain of Mast/stem cell growth factor receptor Kit (Homo sapiens) (P10721 whole entry): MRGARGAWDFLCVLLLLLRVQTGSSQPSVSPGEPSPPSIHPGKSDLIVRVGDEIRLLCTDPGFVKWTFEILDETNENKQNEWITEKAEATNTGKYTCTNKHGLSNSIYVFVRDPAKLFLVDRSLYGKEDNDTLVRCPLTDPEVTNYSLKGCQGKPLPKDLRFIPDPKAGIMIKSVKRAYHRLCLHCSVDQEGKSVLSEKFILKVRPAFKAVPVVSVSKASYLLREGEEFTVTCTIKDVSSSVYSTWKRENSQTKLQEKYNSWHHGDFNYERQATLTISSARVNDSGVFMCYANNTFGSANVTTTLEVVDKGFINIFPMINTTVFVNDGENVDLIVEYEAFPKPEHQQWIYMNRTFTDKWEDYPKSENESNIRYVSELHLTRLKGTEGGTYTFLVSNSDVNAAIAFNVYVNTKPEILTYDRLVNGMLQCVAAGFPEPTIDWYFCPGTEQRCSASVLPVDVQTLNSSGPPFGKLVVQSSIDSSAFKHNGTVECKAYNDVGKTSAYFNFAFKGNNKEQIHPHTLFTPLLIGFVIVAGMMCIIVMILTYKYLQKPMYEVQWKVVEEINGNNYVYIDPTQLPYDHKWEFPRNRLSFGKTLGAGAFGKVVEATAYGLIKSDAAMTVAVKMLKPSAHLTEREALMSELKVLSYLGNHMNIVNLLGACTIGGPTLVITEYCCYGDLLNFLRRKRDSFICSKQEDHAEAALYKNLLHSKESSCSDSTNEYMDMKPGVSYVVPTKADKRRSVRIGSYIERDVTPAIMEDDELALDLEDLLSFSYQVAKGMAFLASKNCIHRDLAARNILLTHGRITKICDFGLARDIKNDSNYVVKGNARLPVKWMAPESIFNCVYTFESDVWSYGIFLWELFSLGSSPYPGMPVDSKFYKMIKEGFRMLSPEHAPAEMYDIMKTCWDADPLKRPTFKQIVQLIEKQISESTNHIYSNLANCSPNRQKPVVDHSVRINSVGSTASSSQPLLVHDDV
# [25] = target: Tyrosine-protein kinase JAK2 (Homo sapiens) (UniProt O60674); assay: Inhibition of human JAK2; conditions: concentration not given here; how it was run: as §5
# [26] = target: Tyrosine-protein kinase receptor UFO (Homo sapiens) (UniProt P30530); assay: Inhibition of human AXL; conditions: concentration not given here; how it was run: as §5
# [27] = target: Tyrosine-protein kinase ABL1 (Homo sapiens) (UniProt P00519); assay: Inhibition of human ABL; conditions: concentration not given here; how it was run: as §5
# [28] = target: Tyrosine-protein kinase SYK (Homo sapiens) (UniProt P43405); assay: Inhibition of human SYK; conditions: concentration not given here
# [29] = target: Platelet-derived growth factor receptor alpha (Homo sapiens) (UniProt P16234); assay: Inhibition of human PDGFRalpha; conditions: concentration not given here; how it was run: as §5
# [30] = target: Cyclin-dependent kinase 2/cyclin E1 (Homo sapiens) (UniProt P24864+P24941); assay: Inhibition of human CDK2/cyclin E; format: protein-complex assay; conditions: concentration not given here; how it was run: as §5
# [31] = target: Inhibitor of nuclear factor kappa-B kinase subunit beta (Homo sapiens) (UniProt O14920); assay: Inhibition of human IKK-beta; conditions: concentration not given here; how it was run: as §5
# Rattus norvegicus = species: Rattus norvegicus; assay: Inhibition of rat AMPK; conditions: concentration not given here
# How it was run: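 Part of an outsourced radiometric kinase panel of 30 kinases, tested at a single concentration of 10 µM. Read-out is percent inhibition of kinase activity.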
smiles,measurement,setting,value
Cc1ccc(NC(=O)Nc2c(F)cc(F)c(C)c2F)cc1-c1nc2c(cnn2Cc2ccccc2)[nH]1,GI50,[1],7.73 µM
same,GI50,[2],1.29 µM
O=C(Nc1ccc(-c2nc3c(cnn3Cc3ccccc3)[nH]2)cc1)Nc1cc(Cl)cc(C(F)(F)F)c1,GI50,[1],6.65 µM
same,GI50,[2],0.75 µM
same,pIC50,[3],6.43
COc1ccc(Cn2ncc3c2nc(-c2ccc(NC(=O)Nc4cc(Cl)cc(C(F)(F)F)c4)cc2C)n3C)cc1,GI50,[1],51.5 µM
same,GI50,[2],3.77 µM
COc1ccc(Cn2ncc3[nH]c(-c4cc(NC(=O)Nc5c(F)cc(F)c(C)c5F)ccc4C)nc32)cc1,GI50,[1],> 100 µM
same,GI50,[2],> 100 µM
Cc1ccc(NC(=O)Nc2cc(N3CCOCC3)cc(C(F)(F)F)c2)cc1-c1nc2c(cnn2Cc2ccccc2)n1C,GI50,[1],> 100 µM
same,GI50,[2],> 100 µM
Cc1ccc(NC(=O)Nc2cc(Cl)cc(C(F)(F)F)c2)cc1-c1nc2c(cnn2Cc2ccccc2)[nH]1,GI50,[1],3.79 µM
same,GI50,[2],0.85 µM
same,pIC50,[3],7.12
COc1ccc(Cn2ncc3[nH]c(-c4ccc(NC(=O)Nc5nc6ccc(C)cc6s5)cc4C)nc32)cc1,GI50,A375P,inactive
same,GI50,WM3629,inactive
Cc1cc(NC(=O)Nc2cc(Cl)cc(C(F)(F)F)c2)ccc1-c1nc2c(cnn2Cc2ccccc2)n1C,GI50,[1],4.16 µM
same,GI50,[2],0.56 µM
same,IC50,[3],Not Active
Cc1ccc(NC(=O)Nc2cc(Cl)cc(C(F)(F)F)c2)cc1-c1nc2[nH]ncc2[nH]1,GI50,[1],> 100 µM
same,GI50,[2],> 100 µM
Cc1ccc(NC(=O)c2cc(Cl)cc(C(F)(F)F)c2)cc1-c1nc2c(cnn2Cc2ccccc2)[nH]1,GI50,[1],2.06 µM
same,GI50,[2],1.14 µM
same,pIC50,[3],6.84
Cc1cc(NC(=O)Nc2cc(Cl)cc(C(F)(F)F)c2)ccc1-c1nc2[nH]ncc2[nH]1,GI50,[1],> 100 µM
same,GI50,[2],14.4 µM
Cc1cc(NC(=O)Nc2cc(N3CCOCC3)cc(C(F)(F)F)c2)ccc1-c1nc2[nH]ncc2[nH]1,GI50,[1],> 100 µM
same,GI50,WM3629,inactive
COc1ccc(Cn2ncc3[nH]c(-c4cc(NC(=O)Nc5ccc(Cl)c(Cl)c5)ccc4C)nc32)cc1,GI50,[1],15.3 µM
same,GI50,[2],1.35 µM
same,pIC50,[3],6.08
Cc1ccc(NC(=O)Nc2cc(Cl)cc(C(F)(F)F)c2)cc1-c1nc2c(cnn2Cc2ccccc2)n1C,GI50,[1],56.3 µM
same,GI50,[2],5.85 µM
Cc1cn(-c2cc(NC(=O)Nc3ccc(-c4nc5[nH]ncc5[nH]4)c(C)c3)cc(C(F)(F)F)c2)cn1,GI50,[1],2.24 µM
same,inhibition,[4],62%
same,inhibition,[5],53%
same,inhibition,[6],30%
same,inhibition,[7],8%
same,inhibition,[8],96%
same,inhibition,[9],82%
same,inhibition,[10],10%
same,inhibition,[11],16%
same,inhibition,[12],61%
same,inhibition,[13],10%
same,inhibition,[14],0%
same,inhibition,[15],42%
same,inhibition,[16],4%
same,inhibition,[17],26%
same,GI50,[2],0.86 µM
same,pIC50,[3],7.30
same,inhibition,[18],8%
same,inhibition,[19],0%
same,inhibition,[20],0%
same,inhibition,[21],8%
same,inhibition,[22],20%
same,inhibition,[23],35%
same,inhibition,[24],0%
same,inhibition,[25],0%
same,inhibition,[26],6%
same,inhibition,[27],37%
same,inhibition,[28],16%
same,inhibition,[29],0%
same,inhibition,[30],33%
same,inhibition,[31],16%
same,inhibition,Rattus norvegicus,5%
COc1ccc(Cn2ncc3[nH]c(-c4ccc(NC(=O)Nc5cc(N6CCOCC6)cc(C(F)(F)F)c5)cc4C)nc32)cc1,GI50,[1],> 100 µM
same,GI50,[2],> 100 µM
O=C(Nc1ccc(-c2nc3c(cnn3Cc3ccccc3)[nH]2)cc1)Nc1ccc(Cl)c(Cl)c1,GI50,[1],> 100 µM
same,GI50,[2],42.8 µM
Cc1ccc(NC(=O)c2cc(N3CCOCC3)cc(C(F)(F)F)c2)cc1-c1nc2[nH]ncc2[nH]1,GI50,A375P,inactive
same,GI50,WM3629,inactive
Cc1ccc(NC(=O)Nc2cc(N3CCOCC3)cc(C(F)(F)F)c2)cc1-c1nc2c(cnn2Cc2ccccc2)[nH]1,GI50,[1],4.29 µM
same,GI50,[2],0.72 µM
same,pIC50,[3],6.81
COc1ccc(Cn2ncc3[nH]c(-c4cc(NC(=O)Nc5cc(Cl)cc(C(F)(F)F)c5)ccc4C)nc32)cc1,GI50,[1],> 100 µM
same,GI50,[2],> 100 µM
Cc1ccc(NC(=O)Nc2cccc(Cl)c2Cl)cc1-c1nc2[nH]ncc2[nH]1,GI50,A375P,inactive
same,GI50,WM3629,inactive
Cc1c(F)cc(F)c(NC(=O)Nc2ccc(-c3nc4c(cnn4Cc4ccccc4)[nH]3)cc2)c1F,GI50,[1],51.7 µM
same,GI50,[2],0.98 µM
Cc1ccc2nc(NC(=O)Nc3ccc(-c4nc5[nH]ncc5[nH]4)c(C)c3)sc2c1,GI50,A375P,inactive
same,GI50,WM3629,inactive
Cc1cc(NC(=O)Nc2cccc(Cl)c2Cl)ccc1-c1nc2[nH]ncc2[nH]1,GI50,A375P,inactive
same,GI50,WM3629,inactive
CNC(=O)c1cc(Oc2ccc(NC(=O)Nc3ccc(Cl)c(C(F)(F)F)c3)cc2)ccn1 [SORAFENIB],GI50,[1],5.58 µM
same,GI50,[2],0.65 µM
